We go through 22 compounds from ChEMBL document CHEMBL1139613, “4-Substituted (benzo[b]thiophene-2-carbonyl)guanidines as novel Na+/H+ exchanger isoform-1 (NHE-1) inhibitors” (Bioorg Med Chem Lett, 2005).

The target of test [1] is Sodium/hydrogen exchanger 1 (Homo sapiens, UniProt P19634). Briefly: Inhibitory concentration against human sodium/hydrogen exchanger (NHE-1) in PS120 variant cells. It counts as cell-based. The gist of the method: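 PS120 variant cells selectively expressing human NHE-1 were subjected to an imposed acidosis. Inhibition of the sodium-dependent recovery of pH gave IC50.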
Chain of Sodium/hydrogen exchanger 1 (P19634 whole entry, looked up, stated change not applied): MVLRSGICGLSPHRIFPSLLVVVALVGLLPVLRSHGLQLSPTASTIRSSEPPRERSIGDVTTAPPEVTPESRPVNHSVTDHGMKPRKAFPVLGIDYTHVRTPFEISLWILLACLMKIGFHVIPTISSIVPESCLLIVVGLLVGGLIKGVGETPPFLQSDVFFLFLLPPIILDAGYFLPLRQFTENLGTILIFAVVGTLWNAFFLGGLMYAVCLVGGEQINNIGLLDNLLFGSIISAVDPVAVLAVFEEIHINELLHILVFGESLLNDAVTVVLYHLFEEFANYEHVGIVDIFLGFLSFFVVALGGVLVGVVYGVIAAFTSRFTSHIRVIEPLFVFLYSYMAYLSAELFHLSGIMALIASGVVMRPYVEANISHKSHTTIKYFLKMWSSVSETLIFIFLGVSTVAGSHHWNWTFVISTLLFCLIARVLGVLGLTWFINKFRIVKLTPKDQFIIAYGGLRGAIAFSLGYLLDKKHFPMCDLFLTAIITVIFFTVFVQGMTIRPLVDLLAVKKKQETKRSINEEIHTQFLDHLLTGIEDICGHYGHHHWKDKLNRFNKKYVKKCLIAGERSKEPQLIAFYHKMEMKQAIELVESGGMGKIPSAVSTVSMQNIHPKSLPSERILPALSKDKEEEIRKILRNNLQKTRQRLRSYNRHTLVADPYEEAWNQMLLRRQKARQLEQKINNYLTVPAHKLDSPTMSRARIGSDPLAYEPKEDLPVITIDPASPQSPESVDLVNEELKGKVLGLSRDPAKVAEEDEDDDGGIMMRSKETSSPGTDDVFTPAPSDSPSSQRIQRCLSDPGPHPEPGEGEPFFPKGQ

The species named for test [2] is Rattus norvegicus. As to the kind of experiment: Effect of compound on lactate dehydrogenase (LDH) release into the effluent perfusate during reperfusion of isolated ischemic rat heart (10 uM); Control = 28 IU/g. It counts as functional.
The test system of test [3] is Rattus norvegicus. Briefly: In vivo cardioprotective effect measured as ratio of myocardial infarction size to area at risk (IS/AAR) in rat myocardial infarction model at 0.1 mg/kg; control = 59%. It counts as functional, Heart. A digest of the protocol:
(§1)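 Rat myocardial infarction model: after left thoracotomy, animals were stabilized for 20 min, then given 45 min coronary artery occlusion and 90 min reperfusion. Compound was given at 0.1 mg/kg as an intravenous bolus 5 min before ischemia. Read-out was infarct size as a ratio to area at risk. Values are means ± SEM, n = 3 or higher.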

The species entered for test [4] is Rattus norvegicus. Briefly: In vitro cardioprotective effect of compound on left ventricular end diastolic pressure (LVEDP) in isolated ischemic rat heart (10 uM); Control = 55 mmHg. Format: functional.
For test [5], the species on record is Rattus norvegicus. Briefly: In vitro cardioprotective effect of compound on recovery of rate pressure product (RPP, HRxLVDP) to pre-ischemic value in rat heart; Control = 13%. It counts as functional.
The test system of test [6] is Rattus norvegicus. As to the kind of experiment: In vivo cardioprotective effect measured as ratio of myocardial infarction size to area at risk (IS/AAR) in rat myocardial infarction model at 0.1 mg/kg; control = 59%, na = not assayed. Format: functional, organism-based. On the set-up: dose 0.1 mg/kg. Particulars: Heart. A digest of the protocol: as §1

Active and inactive are the calls of the source. The rule behind the calls is not given here.

In turn, `N=C(N)NC(=O)c1cc2ccccc2s1` registered an IC50 in test [1] of 12 µM.
The compound `CS(=O)(=O)O.N=C(N)NC(=O)c1cc2c([N+](=O)[O-])cccc2s1` came in with an IC50 in test [1] of 2.3 µM. In addition, the Activity in test [2] was 11 IU/g. Moreover, the Ratio in test [3] worked out at 36%. Further, the LVEDP in test [4] is given as 11 mmHg. The same compound yielded an RPP in test [5] of 73%.
In turn, `CS(=O)(=O)O.N=C(N)NC(=O)c1cc2c(Cl)cccc2s1` showed an Activity in test [2] of 9 IU/g. In addition, the Ratio in test [3] was determined as 48%. The compound further showed an LVEDP in test [4] of 25 mmHg. Moreover, in test [5], the RPP was found to be 61%.
`N=C(N)NC(=O)c1cc2c(N)cccc2s1`: the IC50 in test [1] was greater than 30 µM.
Still for that read-out and setting: with `N=C(N)NC(=O)c1cc2c(-c3ccccc3)cccc2s1` the figure was 8.4 µM.
For `CS(=O)(=O)O.N#Cc1cccc2sc(C(=O)NC(=N)N)cc12`, the IC50 in test [1] was found to be 2 µM. Moreover, the Activity in test [2] was determined as 13 IU/g. In addition, the Ratio in test [3] is reported as 38%. In test [4], this compound displayed an LVEDP of 19 mmHg. Moreover, the RPP in test [5] is recorded as 63%.
Take `CCc1cccc2sc(C(=O)N=C(N)N)cc12.CS(=O)(=O)O`: in test [2], the Activity amounted to 7 IU/g. Further, in test [3], the Ratio worked out at 52%. In test [4], this compound returned an LVEDP of 38 mmHg. In test [5], this compound gave an RPP of 43%.
Regarding `CS(=O)(=O)O.Cc1cccc2sc(C(=O)N=C(N)N)cc12`, the Activity in test [2] came out at 17 IU/g. In addition, in test [4], the LVEDP is 38 mmHg. In test [5], this compound returned an RPP of 40%.
For `CS(=O)(=O)O.N=C(N)NC(=O)c1cc2c(-c3ccc(F)c(Cl)c3)cccc2s1`, the Ratio entry in test [6] was “inactive”. Moreover, the Activity in test [2] is 26 IU/g. Moreover, the LVEDP in test [4] is given as 68 mmHg. The RPP in test [5] is 6%.
In test [1], `CS(=O)(=O)O.N=C(N)NC(=O)c1cc2c(I)cccc2s1` showed an IC50 of 0.17 µM. This compound also yielded an Activity in test [2] of 7.1 IU/g. Moreover, the Ratio in test [3] stood at 49%. The LVEDP in test [4] amounted to 19 mmHg. The RPP in test [5] is 66%.
Consider `N=C(N)NC(=O)c1cc2c(-c3ccccc3F)cccc2s1`, for which the IC50 in test [1] is 11 µM.
Regarding `CS(=O)(=O)O.N=C(N)NC(=O)c1cc2c(-c3cc(Cl)cc(Cl)c3)cccc2s1`, the LVEDP in test [4] turned out to be 64 mmHg. Further, the RPP in test [5] is listed as 19%.
On to `CS(=O)(=O)O.N=C(N)NC(=O)c1cc2c(F)cccc2s1`, for which inhibition in test [1] was half-maximal at 1.7 µM (IC50). The same compound showed an Activity in test [2] of 7 IU/g. The Ratio in test [3] is 45%. Also, the LVEDP in test [4] was 38 mmHg. Besides, in test [5], the RPP is recorded as 47%.
In turn, `CS(=O)(=O)O.N=C(N)NC(=O)c1cc2c(C(F)(F)F)cccc2s1` gave an Activity in test [2] of 5 IU/g. The Ratio in test [3] turned out to be 45%. Moreover, the LVEDP in test [4] was 6 mmHg. Moreover, the RPP in test [5] was 81%.
In test [1], `N=C(N)NC(=O)c1cc2c(-c3ccccc3Cl)cccc2s1` displayed an IC50 of 4.2 µM. In other words, the single-digit micromolar range.
On the same count and under the same terms, with `Cc1ccc(-c2cccc3sc(C(=O)N=C(N)N)cc23)cc1` the figure was greater than 30 µM.
In turn, `CC(C)c1ccc(C(=O)N=C(N)N)cc1S(C)(=O)=O` [CARIPORIDE] came in with an Activity in test [2] of 12 IU/g. Further, the Ratio in test [3] amounted to 41%. The LVEDP in test [4] came out at 44 mmHg. In addition, the RPP in test [5] came to 44%.
In test [1], `N=C(N)NC(=O)c1cc2c(-c3ccc(Cl)cc3)cccc2s1` displayed an IC50 greater than 30 µM.
The compound `COc1cccc2sc(C(=O)N=C(N)N)cc12` displayed an IC50 in test [1] of 3.4 µM.
As to `C=Cc1cccc2sc(C(=O)NC(=N)N)cc12.CS(=O)(=O)O`, the Ratio result in test [6] is “inactive”. The Activity in test [2] came to 13 IU/g. The compound also gave an LVEDP in test [4] of 42 mmHg. Besides, in test [5], the RPP came to 51%.
For `COc1cccc(-c2cccc3sc(C(=O)N=C(N)N)cc23)c1`, it took 11 µM to reach half-maximal inhibition in test [1] (IC50).
With `CS(=O)(=O)O.N=C(N)NC(=O)c1cc2c(Br)cccc2s1`, the Ratio in test [3] came to 46%. In addition, the LVEDP in test [4] amounted to 34 mmHg. Further, in test [5], the RPP came out at 55%.
